For one data set, the target named is T1, Proteasome subunit beta type-9 (Homo sapiens, UniProt P28065).
T1 sequence (P28065 whole entry): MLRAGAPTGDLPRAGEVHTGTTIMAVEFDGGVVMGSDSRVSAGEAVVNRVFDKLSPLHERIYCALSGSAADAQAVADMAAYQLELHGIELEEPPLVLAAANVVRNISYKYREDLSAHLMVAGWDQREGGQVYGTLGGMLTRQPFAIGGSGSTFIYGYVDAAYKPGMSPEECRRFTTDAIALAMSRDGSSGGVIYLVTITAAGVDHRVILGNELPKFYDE
Put plainly: Inhibition of human 20S immunoproteasome beta-1 using Ac-PAL-AMC as substrate incubated for 15 mins measured for 45 mins by fluorescence assay.
Settings: not given; call rule not given here
In short, it runs like this: (§1)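 Human 20S immunoproteasome (0.3 nM) was given 15 min with compound (0.001-50 μM) in pH 8 buffer of 20 mM Tris-HCl, 10% glycerol, 0.01% SDS, 2% DMSO. Ac-PAL-AMC at 50 μM was the substrate. Fluorescence (ex 360/em 460 nm) was followed 45 min at 37 °C relative to control.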
A word on the IC50: it is the concentration needed to halve the response being measured. Lower therefore signals higher potency. `CC(C)(C)OC(=O)N[C@@H](Cc1ccc(OCc2ccccc2)cc1)C(=O)N[C@@H](CC(N)=O)C(=O)N[C@@H](C[C@]1(O)C(=O)Nc2ccccc21)C(=O)NCc1ccccc1` registered a concentration for half-maximal inhibition (IC50) of 16100 nM.

For another data set, the target named is T2, Proteasome subunit beta type-8 (Homo sapiens) (UniProt P28062).
T2 sequence (whole entry): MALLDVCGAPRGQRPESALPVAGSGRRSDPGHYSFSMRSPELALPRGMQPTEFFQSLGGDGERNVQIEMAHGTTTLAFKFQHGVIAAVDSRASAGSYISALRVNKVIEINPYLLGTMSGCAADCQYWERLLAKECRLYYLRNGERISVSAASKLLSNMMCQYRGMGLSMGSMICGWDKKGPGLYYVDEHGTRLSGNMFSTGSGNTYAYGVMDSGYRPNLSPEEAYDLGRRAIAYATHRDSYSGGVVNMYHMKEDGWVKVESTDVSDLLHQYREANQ
Kind of data set: Inhibition of human 20S immunoproteasome beta-5 at 50 uM using Suc-LLVY-AMC as substrate incubated for 15 mins measured for 45 mins by fluorescence assay relative to control.
Settings: not given
An outline of the steps:
(§2)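 Human 20S cCP or iCP (0.3 nM) was exposed to compound (0.001-50 μM) for 15 min in pH 8 buffer of 20 mM Tris-HCl, 10% glycerol, 0.01% SDS, 2% DMSO. Suc-LLVY-AMC at 20 μM followed. Fluorescence (ex 360/em 460 nm) was read 45 min at 37 °C versus untreated enzyme.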
As usually defined, the inhibition is the share of the control response that was lost under treatment. In turn, `CC(C)(C)OC(=O)N[C@@H](Cc1ccc(OCc2ccccc2)cc1)C(=O)N[C@@H](CC(N)=O)C(=O)N[C@@H](C[C@]1(O)C(=O)Nc2ccccc21)C(=O)NCc1ccccc1` yielded an inhibition of over 85%.

The test system of another data set is HCT-116. Kind of data set: Cytotoxicity against human HCT116 cells assessed as reduction in cell viability after 48 hrs by Hoechst 33342 staining based HCS assay. Format: functional. Conditions: hct-116. In short, it runs like this: (§3)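 Cells were grown at 37 °C, 5% CO2 in medium with 10% FBS, 1% penicillin-streptomycin, 2 mM glutamine: DMEM for HuH7, MDA-MB-231 and fibroblasts, EMEM for Caco2, McCoy's for HCT116, RPMI for PC3 and NCI-H727. 4000 cells/well were seeded and dosed 24 h later at 0.1-25 μM final, from DMSO stocks. After 48 h they were fixed in ethanol/acetic acid and Hoechst-stained nuclei were counted by imaging. Survival is relative to DMSO. EC50 came from dose-response curves.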
Turning to `CC(C)(C)OC(=O)N[C@@H](Cc1ccc(OCc2ccccc2)cc1)C(=O)N[C@@H](CC(N)=O)C(=O)N[C@@H](C[C@]1(O)C(=O)Nc2ccccc21)C(=O)NCc1ccccc1`, the EC50 result was “Not Active”.

The next data set has as its target T3, Proteasome Macropain subunit MB1 (Homo sapiens, UniProt P28074).
T3 sequence (P28074 whole entry): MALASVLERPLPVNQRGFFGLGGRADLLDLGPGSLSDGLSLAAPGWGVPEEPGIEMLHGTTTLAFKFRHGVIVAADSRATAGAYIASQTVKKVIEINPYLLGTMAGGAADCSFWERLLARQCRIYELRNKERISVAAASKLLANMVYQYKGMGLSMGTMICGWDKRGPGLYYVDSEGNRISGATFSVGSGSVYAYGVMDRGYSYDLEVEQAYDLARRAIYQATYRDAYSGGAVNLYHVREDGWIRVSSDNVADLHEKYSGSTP
Put plainly: Inhibition of human 20S constitutive proteasome beta-5 using Suc-LLVY-AMC as substrate incubated for 15 mins measured for 45 mins by fluorescence assay.
Settings: not given
In short, it runs like this: as §2
Regarding `CC(C)(C)OC(=O)N[C@@H](Cc1ccc(OCc2ccccc2)cc1)C(=O)N[C@@H](CC(N)=O)C(=O)N[C@@H](C[C@]1(O)C(=O)Nc2ccccc21)C(=O)NCc1ccccc1`, half-maximal inhibition (IC50) was put at 1480 nM.

Another data set deals with NCI-H727. Put plainly: Cytotoxicity against human NCI-H727 cells assessed as reduction in cell viability after 48 hrs by Hoechst 33342 staining based HCS assay. Format: functional. The note with it: nci-h727. An outline of the steps:
as §3
Turning to `CC(C)(C)OC(=O)N[C@@H](Cc1ccc(OCc2ccccc2)cc1)C(=O)N[C@@H](CC(N)=O)C(=O)N[C@@H](C[C@]1(O)C(=O)Nc2ccccc21)C(=O)NCc1ccccc1`, the EC50 entry was “Not Active”.

A further data set concerns Fibroblast. Kind of data set: Cytotoxicity against human fibroblasts assessed as reduction in cell viability at 25 uM after 48 hrs by Hoechst 33342 staining based HCS assay.
Settings: not given
As for `CC(C)(C)OC(=O)N[C@@H](Cc1ccc(OCc2ccccc2)cc1)C(=O)N[C@@H](CC(N)=O)C(=O)N[C@@H](C[C@]1(O)C(=O)Nc2ccccc21)C(=O)NCc1ccccc1`, the Activity result is listed as “Non-Toxic”.

The target of another data set is T4, Proteasome subunit beta type-9 (Homo sapiens) (UniProt P28065).
T4 sequence (whole entry): T1 sequence (P28065 whole entry)
Put plainly: Inhibition of human 20S immunoproteasome beta-1 at 50 uM using Ac-PAL-AMC as substrate incubated for 15 mins measured for 45 mins by fluorescence assay relative to control.
Settings: not given
An outline of the steps: as §1
`CC(C)(C)OC(=O)N[C@@H](Cc1ccc(OCc2ccccc2)cc1)C(=O)N[C@@H](CC(N)=O)C(=O)N[C@@H](C[C@]1(O)C(=O)Nc2ccccc21)C(=O)NCc1ccccc1` showed an inhibition of over 85%.

The next data set deals with MDA-MB-231. Put plainly: Cytotoxicity against human MDA-MB-231 cells assessed as reduction in cell viability after 48 hrs by Hoechst 33342 staining based HCS assay. Format: functional. Conditions: mda-mb-231. An outline of the steps:
as §3
For `CC(C)(C)OC(=O)N[C@@H](Cc1ccc(OCc2ccccc2)cc1)C(=O)N[C@@H](CC(N)=O)C(=O)N[C@@H](C[C@]1(O)C(=O)Nc2ccccc21)C(=O)NCc1ccccc1`, the EC50 result was “Not Active”.

For another data set, the target named is T5, Proteasome component C5 (Homo sapiens) (UniProt P20618).
T5 sequence (whole entry): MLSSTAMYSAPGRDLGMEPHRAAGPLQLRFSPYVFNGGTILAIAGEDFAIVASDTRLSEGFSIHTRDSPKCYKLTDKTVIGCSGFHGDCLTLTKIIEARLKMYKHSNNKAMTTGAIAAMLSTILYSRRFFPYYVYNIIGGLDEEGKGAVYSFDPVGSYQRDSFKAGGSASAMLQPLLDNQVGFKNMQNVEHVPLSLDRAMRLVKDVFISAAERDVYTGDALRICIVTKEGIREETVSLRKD
Put plainly: Inhibition of human 20S constitutive proteasome beta-1 at 50 uM using Z-LLE-betaNA as substrate incubated for 15 mins measured for 45 mins by fluorescence assay relative to control.
Settings: not given
An outline of the steps: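 Human 20S constitutive proteasome, 0.3 nM, was preincubated 15 min with compound (0.001-50 μM) in pH 8 Tris-HCl 20 mM, 10% glycerol, 0.01% SDS, 2% DMSO. Z-LLE-βNA at 50 μM was added. βNA fluorescence (ex 340/em 404 nm) was monitored 45 min at 37 °C against an untreated control.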
With `CC(C)(C)OC(=O)N[C@@H](Cc1ccc(OCc2ccccc2)cc1)C(=O)N[C@@H](CC(N)=O)C(=O)N[C@@H](C[C@]1(O)C(=O)Nc2ccccc21)C(=O)NCc1ccccc1`, the inhibition is over 85%.

For the next data set, the system named is Caco-2. Put plainly: Cytotoxicity against human Caco2 cells assessed as reduction in cell viability after 48 hrs by Hoechst 33342 staining based HCS assay. Format: functional. Conditions: caco-2. In short, it runs like this: as §3
On to `CC(C)(C)OC(=O)N[C@@H](Cc1ccc(OCc2ccccc2)cc1)C(=O)N[C@@H](CC(N)=O)C(=O)N[C@@H](C[C@]1(O)C(=O)Nc2ccccc21)C(=O)NCc1ccccc1`, for which the EC50 result was “Not Active”.

A further data set concerns Huh-7. Kind of data set: Cytotoxicity against human HuH7 cells assessed as reduction in cell viability after 48 hrs by Hoechst 33342 staining based HCS assay. Format: functional. The note with it: huh-7. In short, it runs like this: as §3
With `CC(C)(C)OC(=O)N[C@@H](Cc1ccc(OCc2ccccc2)cc1)C(=O)N[C@@H](CC(N)=O)C(=O)N[C@@H](C[C@]1(O)C(=O)Nc2ccccc21)C(=O)NCc1ccccc1`, the EC50 result is listed as “Not Active”.

The target in the next data set is T6, Proteasome subunit beta type-8 (Homo sapiens, UniProt P28062).
T6 sequence (P28062 whole entry): T2 sequence (whole entry)
Kind of data set: Inhibition of human 20S immunoproteasome beta-5 using Suc-LLVY-AMC as substrate incubated for 15 mins measured for 45 mins by fluorescence assay.
Settings: not given
An outline of the steps:
as §2
As for `CC(C)(C)OC(=O)N[C@@H](Cc1ccc(OCc2ccccc2)cc1)C(=O)N[C@@H](CC(N)=O)C(=O)N[C@@H](C[C@]1(O)C(=O)Nc2ccccc21)C(=O)NCc1ccccc1`, the 50% inhibitory concentration (IC50) came out at 1600 nM. This lies in the single-digit micromolar range.

For another data set, the system named is MCF7. Put plainly: Cytotoxicity against human MCF7 cells assessed as reduction in cell viability after 48 hrs by Hoechst 33342 staining based HCS assay. Type of data set: functional. Conditions: mcf7.
As to `CC(C)(C)OC(=O)N[C@@H](Cc1ccc(OCc2ccccc2)cc1)C(=O)N[C@@H](CC(N)=O)C(=O)N[C@@H](C[C@]1(O)C(=O)Nc2ccccc21)C(=O)NCc1ccccc1`, the EC50 entry was “Not Active”.

Another data set concerns the target T7, Proteasome Macropain subunit MB1 (Homo sapiens) (UniProt P28074).
T7 sequence (whole entry): T3 sequence (P28074 whole entry)
Put plainly: Inhibition of human 20S constitutive proteasome beta-5 at 50 uM using Suc-LLVY-AMC as substrate incubated for 15 mins measured for 45 mins by fluorescence assay relative to control.
Settings: not given
An outline of the steps:
as §2
For the compound `CC(C)(C)OC(=O)N[C@@H](Cc1ccc(OCc2ccccc2)cc1)C(=O)N[C@@H](CC(N)=O)C(=O)N[C@@H](C[C@]1(O)C(=O)Nc2ccccc21)C(=O)NCc1ccccc1`, the inhibition is over 85%.

The next data set has as its system PC-3. Kind of data set: Cytotoxicity against human PC3 cells assessed as reduction in cell viability after 48 hrs by Hoechst 33342 staining based HCS assay. Format: functional. Conditions: pc-3. An outline of the steps: as §3
Regarding `CC(C)(C)OC(=O)N[C@@H](Cc1ccc(OCc2ccccc2)cc1)C(=O)N[C@@H](CC(N)=O)C(=O)N[C@@H](C[C@]1(O)C(=O)Nc2ccccc21)C(=O)NCc1ccccc1`, the EC50 entry is recorded as “Not Active”.

(Values after ChEMBL document CHEMBL4251654, “Structure-based design of human immuno- and constitutive proteasomes inhibitors” (Eur J Med Chem, 2018).)
